Usually IC50 stands for the concentration that gives 50% inhibition.

Bounds are passed on as bounds.

The values that follow come from PMC9079887 (RSC Advances, 2018).

One assay deals with T1, Cathepsin K (Homo sapiens, UniProt P43235).
T1 sequence (P43235 115-329): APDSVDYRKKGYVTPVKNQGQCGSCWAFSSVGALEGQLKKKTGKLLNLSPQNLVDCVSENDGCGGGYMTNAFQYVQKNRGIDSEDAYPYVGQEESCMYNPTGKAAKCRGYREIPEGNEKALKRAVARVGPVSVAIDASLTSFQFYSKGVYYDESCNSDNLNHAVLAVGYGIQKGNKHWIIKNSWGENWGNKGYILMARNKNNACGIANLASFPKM
Briefly: Cathepsin activity assay, z-Phe-Arg-AMC substrate, cathepsin K. It is filed as biochemical. The conditions noted are these: read-out: IC50 Cathepsin K, pH 5.5, tested under 10 μM. The method, boiled down:
(§1)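 Cathepsin activity was read fluorimetrically on a microplate reader with z-Phe-Arg-AMC as substrate. Activity data were fitted to a linearized curve, and IC50 was read from that curve.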

In the next assay the target is Cathepsin L (Homo sapiens, UniProt P07711). Nature of the assay: Cathepsin activity assay, z-Phe-Arg-AMC substrate, cathepsin L. It is filed as biochemical. The conditions noted are these: read-out: IC50 Cathepsin L, pH 5.5, tested under 10 μM. In short, it runs like this:
as §1

The next assay concerns pro-MMP-2. As to conditions: <50 μmol L^−1; cited from earlier work.
A further assay relates to activated form of MMP-2. The conditions noted are these: <50 μmol L^−1; cited from earlier work.

Chain of Cathepsin L (P07711 114-333, species assumed): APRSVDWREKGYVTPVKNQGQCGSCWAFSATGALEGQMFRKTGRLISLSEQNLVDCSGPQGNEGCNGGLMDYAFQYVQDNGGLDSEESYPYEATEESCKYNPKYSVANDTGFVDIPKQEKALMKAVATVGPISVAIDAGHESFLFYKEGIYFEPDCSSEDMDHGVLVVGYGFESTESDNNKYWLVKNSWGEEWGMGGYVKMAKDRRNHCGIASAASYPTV

In the case of `[Cl][Yb]([Cl])[Cl]` [YbCl3·6H2O], the IC50 on Cathepsin K and on Cathepsin L was > 10 µM in each case.

Turning to `[Cl-].[Cl-].[Cl-].[Tb+3]` [TbCl3·6H2O], the IC50 on Cathepsin K and on Cathepsin L was > 10 µM throughout.

Take `[Cl-].[Cl-].[Cl-].[Gd+3]` [GdCl36H2O]: the IC50 on Cathepsin K and on Cathepsin L was > 10 µM throughout.

In the case of `O.O.O.O.O.O.O.[Cl-].[Cl-].[Cl-].[La+3]` [LaCl3·7H2O], the “effect on activity and expression of pro-MMP-2” value in the assay with pro-MMP-2 was “inhibits the activity and expression of pro-MMP-2”. Further, in the assay on activated form of MMP-2, the “effect on the activated form of MMP-2” value is reported as “does not suppress the activated form of MMP-2”.

For the compound `[Cl][Eu]([Cl])[Cl]` [EuCl3·6H2O], the IC50 at Cathepsin K and at Cathepsin L was > 10 µM throughout.

Take `[Cl-].[Cl-].[Cl-].[La+3]` [LaCl3·7H2O]: the IC50 at Cathepsin K and at Cathepsin L was > 10 µM throughout.
